In brackets after ≈: the same amount, converted by molar mass. Activity calls are given as the source filed them. The rule behind the calls is not given here.
Legend:
[1] = Toxicity in mouse assessed as effect on lung weight at 300 mg/kg administered as single dose and measured for 14 days; assay type: organism-based; settings: in vivo, 336 h, time 14 day
[2] = biological target: T1, Enoyl-[acyl-carrier-protein] reductase [NADH] (Mycobacterium tuberculosis, UniProt P9WGR1); assay: Noncompetitive inhibition of Mycobacterium tuberculosis InhA using DD-CoA as substrate assessed as inhibition constant for enzyme-inhibitor binary complex in presence of varying concentrations of NADH by double reciprocal plot analysis
T1 sequence (P9WGR1 whole entry): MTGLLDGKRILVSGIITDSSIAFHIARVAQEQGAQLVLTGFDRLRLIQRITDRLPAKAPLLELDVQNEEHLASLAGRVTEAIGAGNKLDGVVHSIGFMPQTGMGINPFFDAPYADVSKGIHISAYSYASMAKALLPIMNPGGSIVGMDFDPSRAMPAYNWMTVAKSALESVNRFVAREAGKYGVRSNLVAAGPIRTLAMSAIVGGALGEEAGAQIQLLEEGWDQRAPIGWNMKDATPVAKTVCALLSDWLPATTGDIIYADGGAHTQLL

[3] = biological target: T1, Enoyl-[acyl-carrier-protein] reductase [NADH]; assay: Binding affinity to Mycobacterium tuberculosis InhA assessed as dissociation constant at 250 uM at 25 degreeC in presence of NADH by fluorescence spectroscopy
How it was run: (§1)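 Titration of pre-formed MtInhA:NADH complex (2 mL of 3 μM enzyme with 20 μM NADH), adding microliter aliquots of 250 μM ligand stock with dilution kept ≤1%. Intrinsic fluorescence read at 295 nm excitation, 310–500 nm emission. Temperatures 15, 20, 25 and 30 °C. KD is fitted to a hyperbolic isotherm. ΔH°, ΔS° and ΔG° come from van't Hoff analysis of KD across temperatures.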

[4] = biological target: T1, Enoyl-[acyl-carrier-protein] reductase [NADH]; assay: Binding affinity to Mycobacterium tuberculosis InhA assessed as dissociation constant at 250 uM at 15 degreeC in presence of NADH by fluorescence spectroscopy; how it was run: as §1
Escherichia coli = assay: Antibacterial activity against Escherichia coli ATCC 25922 assessed as inhibition of bacterial growth at 20 uM by broth microdilution method; assay type: functional, organism-based
How it was run: (§2)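 Broth microdilution in triplicate against a small bacterial panel, with compounds tested at 20 μM for growth inhibition.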

[5] = test system: Mycobacterium tuberculosis; assay: Bacteriostatic activity in Mycobacterium tuberculosis H37Rv ATCC 27294 infected in CF-1 mouse assessed as reduction in bacterial growth in lungs at 300 to 450 uM/kg, po administered daily for 14 days starting from 7 days post infection; assay type: functional, organism-based; settings: dose 300-450 µM/Kg, time 14.0 day
How it was run: (§3)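 Mice treated by gavage from 7 days post-infection for 14 days, daily, at 300 or 450 μM/kg. Lungs and spleen homogenized in saline and plated for CFU. Comparisons are against vehicle and early-control groups.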

[6] = Toxicity in mouse assessed as animal death at 300 mg/kg administered as single dose and measured for 14 days; assay type: organism-based; settings: in vivo, 336 h, time 14 day
How it was run: (§4)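 Acute oral toxicity study. At day 14 the animals were euthanized, and kidneys, liver and spleen were weighed and inspected macroscopically.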

[7] = Toxicity in mouse at 300 mg/kg administered as single dose and measured for 14 days; assay type: organism-based; settings: in vivo, 336 h, time 14 day; how it was run: as §4
[8] = Toxicity in mouse assessed as effect on body weight at 300 mg/kg administered as single dose and measured for 14 days; assay type: organism-based; settings: in vivo, 336 h, time 14 day; how it was run: as §4
[9] = test system: Mycobacterium tuberculosis; assay: Antibacterial activity against Mycobacterium tuberculosis H37Rv ATCC 27294 infected in CF-1 mouse assessed as reversal of bacterial growth in spleen at 300 to 450 uM/kg, po administered daily for 14 days starting from 7 days post infection; assay type: functional, organism-based; settings: dose 300-450 µM/Kg, time 14.0 day; how it was run: as §3
[10] = Cytotoxicity against human HepG2 cells assessed as reduction in cell viability incubated for 72 hrs by MTT assay; assay type: toxicity, cell-based
How it was run: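 Cells grown in DMEM with 10% FBS. HepG2 seeded at 4 × 10³ and Vero at 2 × 10³ cells/well, 24 h before dosing. Compounds at 1, 5 and 20 μM in 1% DMSO for 72 h at 37 °C, 5% CO2. MTT readout: 5 mg/mL reagent for 4 h, absorbance at 595 nm. Neutral red readout: 25 μg/mL dye for 3 h, then acid-ethanol desorb. Viability is expressed relative to 1% DMSO controls.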

[11] = test system: Mycobacterium tuberculosis; assay: Potency index, ratio of isoniazid MIC to test compound MIC for antibacterial activity against pan-sensitive Mycobacterium tuberculosis H37Rv ATCC 27294 measured after 7 days by resazurin dye based assay; assay type: functional; settings: time 7 day
[12] = Toxicity in CF-1 mouse assessed as reduction in body weight at 150 uM/kg, po administered daily for 14 days; assay type: organism-based; settings: in vivo, 336 h, time 14 day
How it was run: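 Mice were infected with M. tuberculosis H37Rv. From 7 days after infection, test and reference drugs were given daily by oral gavage for 14 days, with a vehicle-only group. Body weight was followed over the course of the experiment.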

[13] = Toxicity in mouse assessed as effect on spleen weight at 300 mg/kg administered as single dose and measured for 14 days; assay type: organism-based; settings: in vivo, 336 h, time 14 day; how it was run: as §4
[14] = biological target: T1, Enoyl-[acyl-carrier-protein] reductase [NADH]; assay: Binding affinity to Mycobacterium tuberculosis InhA assessed as dissociation constant at 250 uM at 20 degreeC in presence of NADH by fluorescence spectroscopy; how it was run: as §1
Acinetobacter baumannii = assay: Antibacterial activity against multidrug-resistant Acinetobacter baumannii clinical isolates assessed as inhibition of bacterial growth at 20 uM by broth microdilution method; assay type: functional, organism-based; how it was run: as §2
[15] = Solubility of compound in PBS at pH 7.4 at 1 mg incubated for 4 hrs under shaking conditions by liquid chromotography; assay type: physicochemical
How it was run: (§5)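 1 mg of compound was added to 1 mL of PBS pH 7.4 or 0.1 M HCl, in triplicate. Suspensions were vortexed 1 min, shaken 4 h at 25 °C, then centrifuged 13000 rpm for 15 min at 25 °C. Supernatant was quantified by reverse-phase UHPLC (UV 260–280 nm) against a single-point calibration of compound in DMSO.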

[16] = Selectivity index, ratio of CC50 for African green monkey Vero cells by neutral red uptake assay to MIC for pan-sensitive Mycobacterium tuberculosis H37Rv ATCC 27294; assay type: toxicity, cell-based; settings: read-out: Selectivity Index
[17] = Permeability of compound at 10 uM measured after 5 hrs by PAMPA assay; assay type: ADME; settings: read-out: permeability
How it was run: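 PAMPA: compounds at 10 μM in 2% DMSO added to a pH 7.4 donor phase, 5 h at room temperature. Receptor-side concentration (pH 7.4) measured to derive permeation rate. Alprenolol is the analytical control.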

[18] = biological target: T1, Enoyl-[acyl-carrier-protein] reductase [NADH]; assay: Noncompetitive inhibition of Mycobacterium tuberculosis InhA using DD-CoA as substrate assessed as inhibition constant for enzyme-substrate-inhibitor ternary complex in presence of varying concentrations of NADH by double reciprocal plot analysis
[19] = Selectivity index, ratio of CC50 for African green monkey Vero cells by MTT assay to MIC for pan-sensitive Mycobacterium tuberculosis H37Rv ATCC 27294; assay type: toxicity, cell-based; settings: read-out: Selectivity Index
[20] = Genotoxicity in human HepG2 cells assessed as induction of DNA damage at 1 to 5 uM incubated for 24 hrs by alkaline comet assay; assay type: toxicity, cell-based; settings: hepg2, 24 h, dose 1-5 µM
How it was run: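 Alkaline comet assay in HepG2 cells seeded at 8 × 10⁴ cells/well. Exposure to 1 or 5 μM for 24 h. Lysis 48 h, alkali unwinding (300 mM NaOH, pH >13) 20 min at 4 °C, electrophoresis 20 min at 25 V, silver staining.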

[21] = Solubility of compound in 0.1 M HCl solution at pH 1.2 at 1 mg incubated for 4 hrs under shaking conditions by liquid chromotography; assay type: physicochemical; how it was run: as §5

Cc1cc(Nc2ccc(N3CCCCC3)cc2)c2cc(Br)ccc2n1
Activity [1]: Non-Toxic
Ki [2]: 140 nM
Kd [3]: 810 nM
Kd [4]: 280 nM
Activity (Escherichia coli): inactive
Activity [5]: Active
Activity [6]: Non-Toxic
Activity [7]: Non-Toxic
Activity [8]: Non-Toxic
Activity [9]: inactive
CC50 at 72 h [10]: > 20000 nM
Ratio [11]: ~5.8
Activity [12]: Non-Toxic
Activity [13]: Non-Toxic
Kd [14]: 470 nM
Activity (Acinetobacter baumannii): inactive
solubility thermodynamic at 4 h [15]: 3.9 µM (≈ 1.55 µg/mL)
selectivity ratio [16]: 30.5
Papp at 5 h, 10 µM [17]: 3.16 ×10⁻⁶ cm/s
Ki [18]: 150 nM
selectivity ratio [19]: > 50
Activity [20]: Non-Toxic
solubility thermodynamic at 4 h [21]: > 2500 µM

Cc1cc(Nc2ccc(N3CCCCC3)cc2)c2cc(Cl)ccc2n1
Ki [2]: 430 nM
Kd [3]: 900 nM
Activity (Escherichia coli): inactive
CC50 at 72 h [10]: > 20000 nM
Ratio [11]: ~2.6
Activity (Acinetobacter baumannii): inactive
solubility thermodynamic at 4 h [15]: 18.6 µM (≈ 6.54 µg/mL)
selectivity ratio [16]: 13
Papp at 5 h, 10 µM [17]: 11.5 ×10⁻⁶ cm/s
Ki [18]: 460 nM
selectivity ratio [19]: 21.3
Activity [20]: Non-Toxic
solubility thermodynamic at 4 h [21]: > 2800 µM
